NR2E3 ag-1 = activates human NR2E3 receptor | AID 602229 | inhibition of corepressor binding, % at 3.98 µM | CHO-S Gal4-NCOR/VP16-NR2E3 two-hybrid, luciferase | hit rate 0.35% among 360,000;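 active = inhibition above the mean of all tested compounds plus 3 SD, cut at about 70% in these data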;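 also: 0% = DMSO with NR2E3 transfected cells and 100% = cells lacking NR2E3 construct; higher means lower luciferase signal from less NR2E3 corepressor binding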
Target sequence (Q9Y5X4 whole entry, looked up, the tested form may be a part): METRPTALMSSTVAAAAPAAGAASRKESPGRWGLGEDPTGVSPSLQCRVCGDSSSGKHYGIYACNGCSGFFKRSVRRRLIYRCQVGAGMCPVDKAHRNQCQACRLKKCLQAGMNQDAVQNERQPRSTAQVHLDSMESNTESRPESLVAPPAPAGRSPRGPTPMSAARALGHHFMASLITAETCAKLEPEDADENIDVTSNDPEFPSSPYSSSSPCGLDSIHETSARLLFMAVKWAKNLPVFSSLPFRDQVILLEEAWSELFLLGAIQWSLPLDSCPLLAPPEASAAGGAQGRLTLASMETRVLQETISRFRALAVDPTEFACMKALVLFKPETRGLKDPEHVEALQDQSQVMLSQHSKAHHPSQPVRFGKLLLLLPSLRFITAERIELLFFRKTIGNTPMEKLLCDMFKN
NR2E3 ag-2 = activates human photoreceptor nuclear receptor NR2E3; Q9Y5X4; GST-NR2E3/biotin-RetCOR TR-FRET, 1536-well; inhibition of corepressor binding, % at 4.78 µM; hit rate 0.12% among 320,000; AID 2300;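 active = percent inhibition above the cutoff of mean plus 3 SD of all tested compounds, set per screening campaign, cut at about 20% in these data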;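 also: 0% = DMSO wells and 100% = biotin wells as full block of FRET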
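System: GST-NR2E3 and biotin-RetCOR proteins; probe or stimulus: 7 nM biotin-RetCOR; doses: compound at 4.8 µM, single dose; schedule: Compound–protein incubation for 5 h at 4 °C; detection: time-resolved FRET; read-out: percent inhibition; controls: biotin wells as high control, 0.6% DMSO wells as low control; format: 1536-well plates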
GalR3 antag = human GalR3 antagonism | HEK293 GalR3-CNG cAMP membrane potential fluorescence; galR3 body fused to GalR1 C-terminus | inhibition, % at 3 µM | hit rate 0.44% among 360,000;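 active = inhibition above the screen-wide average plus 3 SD, cut at about 13% in these data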;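 also: forskolin and galanin both at EC90 stimulate the cells; cAMP rise reported by CNG channel membrane potential dye signal; 0% = forskolin plus galanin with DMSO and 100% = forskolin alone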
Target sequence (O60755 1-299 limits assumed): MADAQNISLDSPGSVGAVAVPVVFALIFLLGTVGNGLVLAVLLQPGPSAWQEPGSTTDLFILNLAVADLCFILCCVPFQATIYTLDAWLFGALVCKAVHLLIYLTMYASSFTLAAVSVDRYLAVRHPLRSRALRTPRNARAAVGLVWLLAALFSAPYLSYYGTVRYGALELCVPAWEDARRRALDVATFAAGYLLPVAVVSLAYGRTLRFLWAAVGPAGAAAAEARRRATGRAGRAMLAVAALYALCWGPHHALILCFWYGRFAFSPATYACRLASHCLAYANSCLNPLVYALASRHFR
PG9 binder = PG9 antibody binding by small molecule; inhibition, % at 6.7 µM; hit rate 0.43% among 360,000; AID 624416; TR-FRET gp120-PG9 antibody binding; in the data active = inhibition above about 8.5%
NR1D1 modulator = modulates human Rev-erb alpha binding to DNA; hit rate 0.79% among 370,000; AID 1259318; P20393; activity, % at 10 µM; Rev-erbα–FITC-DNA binding, fluorescence polarization, 90 min;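 active = activity above about 14%, limit read from the data; passing the limit was not always enough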;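 also: 0% = DMSO wells with 35 nM protein and 100% = DMSO wells with 750 nM protein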
NR1D1 mod conf = Rev-erb alpha (human) modulation, hit confirmation; shares compounds with NR1D1 modulator; hit rate 61% among 3,000; Rev-erb alpha FITC-DNA binding, fluorescence polarization, 90 min; activation, % at 25 µM;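 active = activation at or above a set limit, or at least 3 SD above the negative control mean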;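 also: 0% = 35 nM protein with DMSO and 100% = 750 nM protein high control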
RORg counter = RORgamma DNA-binding activity, dose-response counter-screen; shares compounds with NR1D1 modulator; hit rate 8% among 910; purified RORgamma protein-FITC-DNA binding, fluorescence polarization; IC50, µM;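 active = Compounds whose fitted half-maximal concentration for disrupting protein-DNA binding is below 10 micromolar; the record names Rev-erb in its text, so the target is in doubt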
The depositor's hits bear a star. Rows were chosen to be rich in hits. Some 1.8% of all compounds tested hit in one or more screens of this group.

`Cc1nc(C)c2c(=O)cc(-c3ccccc3)[nH]c2n1` gave NR2E3 ag-1 -46.2, NR2E3 ag-2 1.7, GalR3 antag -8.2, PG9 binder 1.7 and NR1D1 modulator -2.4.
Cc1nn(-c2ccccc2)c(Cl)c1/C=N/Nc1nncc(=O)[nH]1 was read as NR2E3 ag-1 4.6, NR2E3 ag-2 -0.1, GalR3 antag -4.0, PG9 binder -3.6, NR1D1 modulator 25.4* and NR1D1 mod conf 17.8.
For Cc1cc(C)c2cc(C#N)c(SCC(=O)NCC3CCCO3)nc2c1 (stereo unspecified) the results were NR2E3 ag-1 -13.9, NR2E3 ag-2 2.5, GalR3 antag -4.5, PG9 binder 0.2, NR1D1 modulator 102.7*, NR1D1 mod conf 87.5* and RORg counter inactive.
Screening O=C(NCc1ccccc1)C1C(c2ccc3c(c2)OCO3)=Nc2ccccc2N1C(=O)c1cccc2ccccc12 (stereo unspecified) returned GalR3 antag -4.6, PG9 binder -2.2, NR1D1 modulator 16.2* and NR1D1 mod conf 6.0.
Screening Cc1cc(C)cc(OCC(=O)NNC(=S)NC(=O)C2CC2)c1 returned NR2E3 ag-1 3.7, NR2E3 ag-2 -2.5, GalR3 antag -0.9, PG9 binder -0.3, NR1D1 modulator 33.0* and NR1D1 mod conf -2.2.
For COC(=O)[C@]12C[C@H](CC(=O)NCc3ccc(C)o3)C(=O)N(Cc3ccc(Cl)cc3Cl)C1=C[C@H](C(C)(C)C)O[C@@H]2C the results were NR1D1 modulator 1.5.
O=S(=O)(/N=C(/Nc1nc2ccccc2s1)c1ccccc1)c1ccc(F)cc1 was read as NR2E3 ag-1 -25.4, GalR3 antag -3.7, PG9 binder 1.5, NR1D1 modulator 19.1* and NR1D1 mod conf -3.1.
`O=C(CSc1nnc2scc(-c3ccccc3)n12)Nc1nsc(-c2ccccc2)n1` gave NR2E3 ag-1 -1.9, NR2E3 ag-2 -244.5, NR1D1 modulator 43.5*, NR1D1 mod conf 38.6* and RORg counter >40.
For CCOC(=O)[C@@H]1c2[nH]c3ccccc3c2C[C@@]2(C(=O)OC)C=CCN12 the results were NR1D1 modulator -1.4.
For CCC(=O)Nc1sc(C(=O)Nc2ccccc2OC)c(C)c1C(=O)OC the results were NR2E3 ag-1 -1.0, NR2E3 ag-2 2.5, GalR3 antag -2.2, PG9 binder 0.5, NR1D1 modulator 42.2* and NR1D1 mod conf 17.5.
CCOc1ccc(C2C(C#N)=C(C)NC3=C2C(=O)c2ccccc23)cc1 (stereo unspecified) was read as NR2E3 ag-1 -11.6, NR2E3 ag-2 -10.0, GalR3 antag -2.9, PG9 binder -3.5 and NR1D1 modulator 2.1.
COc1ccc2c(C)cc(SCC(=O)NC3CCCCC3)nc2c1 was read as NR2E3 ag-1 13.6, GalR3 antag -4.1, PG9 binder 1.7, NR1D1 modulator 121.3*, NR1D1 mod conf 53.1* and RORg counter >40.
`CCc1nnc(NC(=O)CSc2nc(-c3ccccc3)cc(-c3ccc(OC)cc3)c2C#N)s1` gave NR2E3 ag-1 -15.0, NR2E3 ag-2 1.9, GalR3 antag 2.7, PG9 binder -0.9, NR1D1 modulator 47.9* and NR1D1 mod conf 43.4*.
COC(=O)/C(C#N)=C/c1c(N2CCN(c3ccc(OC)cc3)CC2)nc2c(C)cccn2c1=O was read as NR2E3 ag-1 -8.0, NR2E3 ag-2 -3.5, GalR3 antag -5.9, PG9 binder -1.4, NR1D1 modulator 32.9* and NR1D1 mod conf 0.8.
Screening COC(=O)c1ccc(C2C(C(=O)c3ccc(C)o3)=C(O)C(=O)N2c2cc(C)on2)cc1 (stereo unspecified) returned NR2E3 ag-1 6.5, NR2E3 ag-2 7.3, GalR3 antag 0.5, PG9 binder 1.0 and NR1D1 modulator -0.9.
COc1ccc(C(=O)Nc2ccc(C(=O)Nc3cccnc3)cc2)cc1 was read as NR2E3 ag-1 -19.2, NR2E3 ag-2 2.1, GalR3 antag -9.7, PG9 binder 0.8, NR1D1 modulator 25.9* and NR1D1 mod conf 23.9*.
`O=S(=O)(c1ccc2nc(N3CCN(c4ccc(F)cc4)CC3)ccc2c1)N1CCCCC1` gave NR2E3 ag-1 -2.4, NR2E3 ag-2 -1.2, GalR3 antag -1.4, PG9 binder -0.6, NR1D1 modulator 36.9* and NR1D1 mod conf 27.0*.
For COc1cccc(C(=O)Nc2ccc(C(=O)NCC3COc4ccccc4O3)cc2)c1 (stereo unspecified) the results were NR1D1 modulator -2.5.
Screening CN(CCC#N)c1ccc(/C=C(\C#N)c2ccccn2)cc1 returned NR2E3 ag-1 -116.5, NR2E3 ag-2 1.9, GalR3 antag 7.1, PG9 binder -2.1, NR1D1 modulator 71.4*, NR1D1 mod conf 74.7* and RORg counter >40.
For CS(=O)(=O)c1ccc(C(=O)Nc2ccc(N3CCCCC3)cc2)c(Cl)c1 the results were NR2E3 ag-1 -3.1, NR2E3 ag-2 -1.7, GalR3 antag -2.8, PG9 binder -2.7 and NR1D1 modulator 8.4.
Screening CCOC(=O)CC[C@@H]1CC[C@]2(CCCN(Cc3cccs3)C2)O1 returned NR1D1 modulator 2.6.
For COc1ccc(-c2cc(-n3c(C(F)(F)F)nc4ccccc43)n(CCC#N)n2)cc1 the results were NR2E3 ag-1 -1.2, NR2E3 ag-2 2.1, GalR3 antag -4.8, PG9 binder 1.5 and NR1D1 modulator 5.3.
Screening CC(=O)Nc1sc(C)c(C)c1C(=O)OCC(=O)N(Cc1ccccc1)C(C)C returned NR2E3 ag-1 10.9, NR2E3 ag-2 2.3, GalR3 antag -5.8, PG9 binder -2.1, NR1D1 modulator 41.9*, NR1D1 mod conf 31.7* and RORg counter >40.
`CCc1cc2cc3c(cc2nc1SCC(=O)Nc1nnc(C)s1)OCCO3` gave NR2E3 ag-1 -7.9, NR2E3 ag-2 2.2, GalR3 antag -5.0, PG9 binder 1.5, NR1D1 modulator 59.5*, NR1D1 mod conf 41.0* and RORg counter >40.
Screening COc1ccc2c(Cl)c(-c3nnc(SCC(N)=O)n3C)sc2c1 returned NR2E3 ag-1 9.0, NR2E3 ag-2 0.7, GalR3 antag 0.5, PG9 binder 1.1 and NR1D1 modulator 1.9.
Cc1ccc(-c2csc3ncnc(N4CCN(S(=O)(=O)c5ccc(C#N)cc5)CC4)c23)cc1 was read as NR2E3 ag-1 -30.5, GalR3 antag -4.1, PG9 binder 1.2 and NR1D1 modulator -2.1.
For O=S(=O)(O)c1cccc(N=Nc2c(O)ccc3ccccc23)c1 the results were NR2E3 ag-1 -13.2, NR2E3 ag-2 0.9, GalR3 antag -7.5, PG9 binder -8.2, NR1D1 modulator 30.2* and NR1D1 mod conf 5.9.
For CCCCCN1CCCCC(NC(=O)c2ccc(F)cc2)C1=O (stereo unspecified) the results were NR1D1 modulator -1.2.

High-throughput results as filed in PubChem BioAssay.
